High-throughput results from PubChem.
This is a sample that favours compounds with a hit; in the whole collection about 3.5% have one here.
MrgX1 agonist: human MrgX1 receptor agonism, primary screen; Q96LB2; MrgX1-HEK293 cells, Fluo-4 calcium fluorescence, agonist mode; stronger effect = higher value; B-score at 10 µM; 310,000 tested, 0.44% active; AID 588627;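 active means calcium response B-score plate-corrected fluorescence ratio at least 3 library SD, with starting fluorescence B-score inside 5 SD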
Target sequence (Q96LB2 whole entry, looked up): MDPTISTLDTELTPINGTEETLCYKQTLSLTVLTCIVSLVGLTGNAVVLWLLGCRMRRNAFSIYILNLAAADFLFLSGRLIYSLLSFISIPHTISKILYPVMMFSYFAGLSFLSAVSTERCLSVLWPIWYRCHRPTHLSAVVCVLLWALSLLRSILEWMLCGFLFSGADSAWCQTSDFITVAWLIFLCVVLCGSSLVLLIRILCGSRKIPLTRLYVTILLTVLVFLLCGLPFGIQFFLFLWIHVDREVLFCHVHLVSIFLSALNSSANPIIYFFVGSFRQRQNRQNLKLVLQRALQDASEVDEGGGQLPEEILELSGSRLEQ
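Assay system: MrgX1-expressing HEK293 cells / Amount: fifteen thousand cells per well / Doses: test compound in the initial addition of three / Timing: cells plated overnight, dye loaded 0.5 h 37 °C, 0.5 h room temperature / Technique: kinetic calcium dye fluorescence, Fluo-4 NW / Control set: positive and negative controls per plate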
RGS4 pot: RGS4 potentiation or activation. HEK293 M3R/inducible RGS4, carbachol calcium flux Fluo4; stronger effect = lower value. B-score at 10 µM. 310,000 tested, 0.92% active. AID 463111;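 active means B-score of the integrated calcium signal more than 4 SD below the library mean, with starting fluorescence not abnormally high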;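 further: negative B-score means reduced calcium response which marks RGS4 activation or potentiation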
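Test system: HEK293 cells with stable M3R and inducible RGS4; also added: carbachol at ECmax as muscarinic agonist stimulus; schedule: dye loading 30 min 37 °C, buffer rest 30 min RT; technique: kinetic calcium fluorescence imaging with Fluo4-AM dye, 2 µM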
RGS4 block: human RGS4 inhibition. P49798. 310,000 tested, 0.45% active. B-score at 10 µM. HEK293 M3R/RGS4 inducible, Fluo-4 calcium flux; stronger effect = higher value; triggered by carbachol at its EC20;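 active means B-score, a plate-corrected calcium signal, over three deviations above library mean, with baseline fluorescence within five deviations of library mean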;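 further: RGS4 expression induced by doxycycline in cells with stable M3 receptor; B-score is computed from the integrated fluorescence ratio over baseline after carbachol; higher B-score means a larger calcium signal and so more RGS4 inhibition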
Target sequence (P49798 whole entry, looked up): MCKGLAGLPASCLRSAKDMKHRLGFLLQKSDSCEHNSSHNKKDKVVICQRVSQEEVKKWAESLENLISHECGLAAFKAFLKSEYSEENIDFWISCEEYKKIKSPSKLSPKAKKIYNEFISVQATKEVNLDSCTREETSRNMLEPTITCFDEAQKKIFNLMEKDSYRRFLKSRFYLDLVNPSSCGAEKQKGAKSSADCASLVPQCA
MrgX1 antagonist: antagonists of human MrgX1 receptor. Q96LB2. MRGX1-HEK293 calcium flux, Fluo-4, BAM8-22 antagonism; stronger effect = lower value. B-score at 10 µM. 310,000 tested, 1.3% active;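 active means calcium-response B-score plate-corrected more than 3 library SD below zero, starting fluorescence within 5 deviations, no agonist response on first addition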;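 further: peak minus trough fluorescence over baseline after final BAM8-22 challenge near maximal dose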
MrgX1 PAM: human MrgX1 positive allosteric modulation, primary screen; Q96LB2; MrgX1-HEK293, Fluo-4 calcium flux, FDSS; stronger effect = higher value; B-score at 10 µM; 310,000 tested, 0.63% active; AID 588675;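 active means plate-corrected calcium response at least 3 library SD above typical, normal starting fluorescence, not activating the receptor alone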;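 further: compound read alongside a low EC10 to EC30 dose of BAM8-22 agonist; peak minus trough fluorescence over baseline measured at the second addition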
RGS4 act valid: confirmation of RGS4 activators; HEK293 M3R/RGS4 inducible, carbachol calcium flux Fluo4; AID 602282; shares compounds with RGS4 pot; inhibition, % at 10 µM; 1,100 tested, 89% active;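 active means inhibition above 3 SD of the buffer control wells, cut at about 41% in these data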;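 further: signal is the integrated peak-minus-minimum Fluo4 fluorescence over baseline ratio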
RGS4 act ctr: activity in cells without induced RGS4 expression; AID 602283; shares compounds with RGS4 pot; inhibition, % at 10 µM; 1,100 tested, 82% active; HEK293 M3R non-induced RGS4, Fluo4 calcium flux; after carbachol challenge at its EC90;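 active means inhibition exceeding 3 SD of buffer-only control wells, cut at about 26% in these data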;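 further: percent drop in integrated peak-minus-baseline over baseline Fluo4 ratio after carbachol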
Active calls of the source: *; i = inactive; nt = no result given; ! = repeats disagree.

SMILES	MrgX1 agonist	RGS4 pot	RGS4 block	MrgX1 antagonist	MrgX1 PAM	RGS4 act valid	RGS4 act ctr
CCN(CC)CCNC(=O)c1ccc(NC(=O)c2cccc(S(=O)(=O)Nc3ccc(C)cc3)c2)cc1	i	-11.8*	i	i	i	92.0*	68.8*
COc1ccc(-c2cc(C(=O)NCc3ccco3)c3ccccc3n2)cc1	i	i	i	i	i	nt	nt
COc1ccc(Cl)cc1NC(=S)N1CCCC1	i	i	i	i	i	nt	nt
CC(C)c1ccc(OCc2ccc(C(=O)N3CCCC3)o2)cc1	i	-12.2*	i	i	i	83.0*	83.8*
COC(=O)CCc1c(C)c(C(=O)c2cc(OC)c(OC)c(OC)c2)c2ccccn12	i	i	i	i	i	nt	nt
CN(c1ccccc1)S(=O)(=O)c1ccc(C(=O)Nc2ncccc2O)cc1	i	i	i	i	i	nt	nt
O=C(NC1CCCc2c1cnn2-c1ccccc1F)c1ccccc1N1CCOCC1 (stereo unspecified)	i	i	i	i	i	nt	nt
CCN(CC)CCCN(C(=O)c1cccs1)c1nc(-c2ccc(OC)cc2)cs1	i	-11.2*	i	i	i	90.5*	30.8*
Cc1nc(N2CCN(Cc3ccccc3)CC2)nc2c1C(=O)CC(C)C2 (stereo unspecified)	i	i	i	i	i	nt	nt
Cc1ccc(C)c(OCC(=O)N2CCc3ccccc3C2)c1	i	-7.7*	i	i	i	56.5*	83.8*
O=C1CN(C(=O)Cn2ncc(Cl)c(Cl)c2=O)c2ccccc2N1	nt	i	i	nt	nt	nt	nt
Cc1cc2oc(=O)c(CC(=O)NCCCN(C)C)c(C)c2c2occ(C(C)(C)C)c12	i	-7.91*	i	i	i	90.5*	51.3*
c1ccc(COc2ccc(OCCCN3CCCCC3)cc2)cc1	i	-7.71*	i	i	i	90.0*	62.8*
COc1cc(C(=O)COC(=O)C2CCN(c3ccc(C(F)(F)F)cn3)CC2)ccc1OC(F)F	i	-8.67*	i	i	i	75.5*	83.8*
Cc1ccc(S(=O)(=O)NC(=O)Nc2ccc(C)cc2C)cc1	i	i	i	i	i	nt	nt
CCc1nc2ccccc2c(C(=O)OCC(=O)N2CC(C)OC(C)C2)c1C (stereo unspecified)	i	i	i	i	i	nt	nt
CCOc1ccc(Cc2n[nH]c(=S)n2Cc2ccccc2)cc1	i	-8.8*	i	i	i	61.0*	83.8*
O=C1CCCN1S(=O)(=O)c1ccccc1	i	-7.89*	i	i	i	50.0*	0.0
Cc1ccc(-c2onc(C)c2C)cc1S(=O)(=O)N1CCOc2ccccc21	i	-8.11*	i	i	i	73.0*	83.8*
COc1ccc(OC)c2c1C(=O)C(Cl)=C(Cl)C2=O	i	-8.25*	i	i	i	79.5*	64.8*
Cc1cc(NC(=O)c2ccc3c(c2)OCCO3)ccc1NC(=O)c1cc2ccccc2o1	i	-8.67*	i	i	i	77.5*	0.0
CC1(C)CC(=O)c2sc(NC(=O)c3ccco3)nc2C1	i	i	i	i	i	nt	nt
FC(F)(F)c1cccc(NCc2n[nH]c(=S)n2C2CCCCC2)c1	i	-8.38*	i	i	i	85.0*	51.8*
COc1ccccc1NC(=O)Cc1noc(CSc2nnc(C)s2)n1	i	i	i	i	i	nt	nt
CNC(=S)N/N=C1\C(=O)c2cccc3cccc1c23	i	-7.79*	i	i	i	0.0	0.0
SMILES	MrgX1 agonist	RGS4 pot	RGS4 block	MrgX1 antagonist	MrgX1 PAM	RGS4 act valid	RGS4 act ctr
CCOC(=O)N1CCC(N2CCN(C3CCCC3)C(CCO)C2)CC1 (stereo unspecified)	i	-10.2*	i	i	i	89.0*	58.8*
CC1CCC(C(C)C)C(OC(=O)C[n+]2cc(-c3ccc(Cl)cc3)n3c2CCCCC3)C1 (stereo unspecified)	i	-11.4*	i	i	i	93.5*	94.3*
CCOCc1c(C(=O)NC2=Nc3ccccc3NC(CC)=C2C(=O)OCC)oc2ccccc12	i	-8.95*	i	i	i	76.5*	83.8*
CCn1c(C)c(C)c2cc(C(=O)Nc3cccc(Cl)c3)ccc21	i	-7.74*	i	i	i	61.0*	0.0
COc1ccc(-c2nc3cnccn3c2NCc2ccccc2)cc1SC1CCCCC1	i	-10.9*	i	i	i	92.5*	85.8*
COC(=O)CN1C(c2ccccc2)=Nc2ccc(Cl)cc2C1c1ccccc1 (stereo unspecified)	i	i	i	i	i	nt	nt
Cc1ccc(CC(=O)N2CC(C)OC(C)C2)cc1 (stereo unspecified)	i	i	i	i	i	nt	nt
O=C(Nc1cc(Cl)ccc1-n1cncn1)C1CC1	i	i	i	i	i	nt	nt
COc1ccc(Nc2nc(NCC3CCCO3)c3ccccc3n2)c(OC)c1 (stereo unspecified)	i	-7.72*	i	i	i	38.5*	83.8*
O=C1/C(=C/c2ccccc2)CCC1C1CCCC1 (stereo unspecified)	i	i	i	i	i	nt	nt
Cn1c(-c2ccc3c(c2)OCO3)cnc1NCc1cccc(Cl)c1	i	-8.88*	i	i	i	85.5*	43.8*
O=C1C2CCCN2C(c2cccc(Br)c2)N1c1ccc(F)cc1 (stereo unspecified)	i	i	i	i	i	nt	nt
COc1ccccc1CCNC(=O)C(=O)NCC1CCCN1S(=O)(=O)c1ccccc1 (stereo unspecified)	i	-10.9*	i	-4.52*	i	79.5*	83.8*
COCC(C)NC(=O)c1ccc2c(c1)S(=O)(=O)c1ccccc1C2=O (stereo unspecified)	i	i	i	i	i	nt	nt
Brc1cccc(-c2cnc3n2CCCCC3)c1	i	-7.89*	i	i	i	84.0*	55.8*
Cc1cc(C)c(OCC(=O)Nc2cccc(NC(=O)c3ccco3)c2)c(Br)c1	i	-7.78*	i	i	i	90.5*	51.8*
c1ccc2nc3c(nc2c1)OCC1CCCCN31 (stereo unspecified)	i	-7.63*	i	i	i	72.5*	83.8*
CN1C2CCC1/C(=C/c1cccn1C)C(=O)/C2=C\c1cccn1C	i	i	i	i	i	nt	nt
CC(=O)c1ccc(N2CCN(CC(O)COC(c3ccccc3)c3ccccc3)CC2)cc1 (stereo unspecified)	i	-7.71*	i	i	i	61.5*	83.8*
C/C(=C\C(=O)c1ccc(Cl)cc1)Nc1ccc(Br)cc1	i	i	i	i	i	nt	nt
